{"data": "Measured values from different studies", "target": "Inhibitor of nuclear factor kappa-B kinase subunit epsilon (IKBKE, Homo sapiens, UniProt Q14164)", "observed": "enzyme activity", "One construct used (Q14164 1-716)": "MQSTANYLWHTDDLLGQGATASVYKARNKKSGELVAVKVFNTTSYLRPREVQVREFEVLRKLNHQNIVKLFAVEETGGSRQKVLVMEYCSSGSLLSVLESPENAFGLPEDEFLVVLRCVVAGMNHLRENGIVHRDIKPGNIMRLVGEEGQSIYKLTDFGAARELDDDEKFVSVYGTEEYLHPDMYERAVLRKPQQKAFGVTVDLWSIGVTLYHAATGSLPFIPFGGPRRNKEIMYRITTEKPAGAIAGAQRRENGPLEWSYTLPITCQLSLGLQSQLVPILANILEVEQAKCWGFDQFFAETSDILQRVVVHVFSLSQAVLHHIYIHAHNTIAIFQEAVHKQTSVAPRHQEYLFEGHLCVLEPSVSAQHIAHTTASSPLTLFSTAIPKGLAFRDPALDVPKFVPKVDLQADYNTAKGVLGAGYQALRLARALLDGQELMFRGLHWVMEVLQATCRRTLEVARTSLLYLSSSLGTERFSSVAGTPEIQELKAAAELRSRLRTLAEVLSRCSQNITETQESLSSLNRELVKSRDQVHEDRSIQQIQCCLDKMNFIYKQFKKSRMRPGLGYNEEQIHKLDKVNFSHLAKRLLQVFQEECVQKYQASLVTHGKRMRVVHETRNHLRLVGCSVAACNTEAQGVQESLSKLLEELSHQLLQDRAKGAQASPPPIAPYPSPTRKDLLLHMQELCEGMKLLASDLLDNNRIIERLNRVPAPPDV", "note": "Each line is one published result; the experiments were not run side by side."}
{"Structure (SMILES)": "Cc1nn(CC(F)(F)F)cc1Nc1ncc(Br)c(NCCc2cnc[nH]2)n1", "test": "inhibitor, radiometric", "setting": "1 µM", "remaining activity [%]": 55}
{"Structure (SMILES)": "Nc1ncnc2occ(-c3ccc(NC(=O)Nc4cc(C(F)(F)F)ccc4F)cc3)c12", "test": "inhibitor", "setting": "20 µM", "remaining activity [%]": 12}
{"Structure (SMILES)": "Clc1ccc(Nc2nnc(Cc3ccncc3)c3ccccc23)cc1", "setting": "0.5 µM", "remaining activity [%]": 95.7}
{"Structure (SMILES)": "COc1cc(Nc2cnc(C#N)c(O[C@H](C)CN(C)C)n2)ncc1-c1cnn(C)c1", "test": "inhibitor, radiometric", "setting": "10 µM", "remaining activity [%]": 84}
{"Structure (SMILES)": "Brc1cnc(Nc2cccc(CN3CCOCC3)c2)nc1NCCc1c[nH]cn1", "test": "inhibitor, radiometric", "setting": "1 µM", "remaining activity [%]": 36}
{"Structure (SMILES)": "Cc1ccc(C(=O)Nc2ccc(CN3CCN(C)CC3)c(C(F)(F)F)c2)cc1C#Cc1cnc2cccnn12", "test": "inhibitor", "setting": "23.5 nM", "remaining activity [%]": 99}
{"Structure (SMILES)": "O=C(Nc1cnn(-c2csc(C(=O)NC3COC3)c2)c1)Nc1c(F)cccc1Cl", "test": "inhibitor", "setting": "5 µM", "remaining activity [%]": 96.8}
{"Structure (SMILES)": "CC(C)(C)c1nc(-c2cccc(NS(=O)(=O)c3c(F)cccc3F)c2F)c(-c2ccnc(N)n2)s1", "test": "inhibitor, radiometric", "setting": "1 µM", "remaining activity [%]": 97}
{"Structure (SMILES)": "Cn1c(=O)n(-c2ccc(C(C)(C)C#N)cc2)c2c3cc(-c4cnc5ccccc5c4)ccc3ncc21", "test": "inhibitor", "setting": "10 µM", "remaining activity [%]": 86}
{"Structure (SMILES)": "NS(=O)(=O)c1ccc(CNc2ccnc(Nc3cccc(CN4CCOCC4)c3)n2)cc1", "test": "inhibitor, radiometric", "setting": "1 µM", "remaining activity [%]": 78}
{"Structure (SMILES)": "Cc1cnc(NC2CCOCC2)nc1-n1cnc(C(=O)NC(CN)c2cc(F)cc(Cl)c2)c1 (stereo not drawn)", "test": "inhibitor, radiometric", "setting": "1 µM", "remaining activity [%]": 64}
{"Structure (SMILES)": "NS(=O)(=O)c1ccc(CNc2nc(Nc3cccc(NC(=O)N4CCCC4)c3)ncc2Br)cc1", "test": "inhibitor, radiometric", "setting": "1 µM", "remaining activity [%]": 35}
{"Structure (SMILES)": "O=C1Nc2ccc(Cl)cc2C1=Cc1cc(Cl)c(O)c(Cl)c1", "setting": "0.5 µM", "remaining activity [%]": 94.7}
{"Structure (SMILES)": "O=C(NCCCNc1nc(Nc2cccc(NC(=O)N3CCCC3)c2)ncc1I)c1cccs1", "test": "inhibitor, radiometric", "setting": "1 µM", "remaining activity [%]": 2}
{"Structure (SMILES)": "O=C1NC(=O)c2cc(Nc3ccc(F)cc3)c(Nc3ccc(F)cc3)cc21", "test": "inhibitor", "setting": "0.5 µM", "remaining activity [%]": 100}
